According to ChEMBL document CHEMBL4190388, “Discovery and Optimization of Indolyl-Containing 4-Hydroxy-2-Pyridone Type II DNA Topoisomerase Inhibitors Active against Multidrug Resistant Gram-negative Bacteria” (J Med Chem, 2018):
Converted amounts (≈) assume the structure as drawn.

Tests used:
Mus musculus [1] = assay: Terminal half life in CD1 mouse plasma at 10 mg/kg, iv by LC-MS/MS analysis; assay type: ADME, organism-based; conditions: in vivo
Mus musculus [2] = assay: Volume of distribution at steady state in CD1 mouse plasma at 10 mg/kg, iv by LC-MS/MS analysis; assay type: ADME, organism-based; conditions: in vivo
Acinetobacter baumannii [3] = assay: Antibacterial activity against carbapenem resistant Acinetobacter baumannii by broth microdilution method; assay type: functional; conditions: Acinetobacter baumannii; for MIC: read-out: MIC
Summary of the method: (§1)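 MICs were determined by CLSI broth methods, except that organisms were grown in brain–heart–infusion medium. The panel comprised wild-type and resistant E. coli and A. baumannii strains, including 12 strains whose details are given by reference.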

[4] = Fraction unbound in mouse plasma at 1 uM by equilibrium dialysis method; assay type: ADME, cell-free
Mus musculus [5] = assay: AUC (0 to 24 hrs) in CD1 mouse plasma at 10 mg/kg, iv by LC-MS/MS analysis; assay type: ADME, organism-based; set-up: time < 24 hr, dose 10 mg/kg, route intravenous; conditions: in vivo
Summary of the method: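 CD-1 mice given a single 10 mg/kg iv dose (n = 3), in either 10% DMSO plus 1% Tween 80 in pH 8.0 phosphate buffer or 20% (2-hydroxypropyl)-β-cyclodextrin in pH 4.0 citrate buffer; plasma exposure measured.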

Escherichia coli [6] = assay: Antibacterial activity against quinolone resistance Escherichia coli isolate ELZ4251 harboring gyrA/parC mutant by CLSI M100-S17 protocol based method; assay type: functional
Escherichia coli [7] = assay: Antibacterial activity against wild type Escherichia coli ATCC 25922 by CLSI M100-S17 protocol based method; assay type: functional
Acinetobacter baumannii [8] = assay: Antibacterial activity against fluoroquinolone resistant Acinetobacter baumannii isolate MMX2240 by CLSI M100-S17 protocol based method; assay type: functional
Acinetobacter baumannii [9] = assay: Antibacterial activity against beta-lactam resistant Acinetobacter baumannii by broth microdilution method; assay type: functional; conditions: Acinetobacter baumannii; for MIC: read-out: MIC; summary of the method: as §1
Escherichia coli [10] = assay: Antibacterial activity against fluoroquinolone resistant Escherichia coli SKM18 by CLSI M100-S17 protocol based method; assay type: functional
Acinetobacter baumannii [11] = assay: Antibacterial activity against wild type Acinetobacter baumannii ATCC BAA-747 by CLSI M100-S17 protocol based method; assay type: functional
Acinetobacter baumannii [12] = assay: Antibacterial activity against multidrug resistant Acinetobacter baumannii by broth microdilution method; assay type: functional; conditions: Acinetobacter baumannii; for MIC: read-out: MIC; summary of the method: as §1
Acinetobacter baumannii [13] = assay: Antibacterial activity against wild type Acinetobacter baumannii by broth microdilution method; assay type: functional; summary of the method: as §1
Escherichia coli [14] = assay: Antibacterial activity against multidrug resistant Escherichia coli by broth microdilution method; assay type: functional; conditions: Escherichia coli; for MIC: read-out: MIC; summary of the method: as §1
Escherichia coli [15] = assay: Selectivity ratio of MIC for wild type Escherichia coli ATCC 25922 in presence of HSA to MIC for wild type Escherichia coli ATCC 25922; assay type: functional
Escherichia coli [16] = assay: Antibacterial activity against quinolone resistant Escherichia coli by broth microdilution method; assay type: functional; conditions: Escherichia coli; for MIC: read-out: MIC; summary of the method: as §1
[17] = Oral bioavailability in CD1 mouse plasma by LC-MS/MS analysis; assay type: ADME, organism-based
Escherichia coli [18] = assay: Antibacterial activity against beta-lactam resistant Escherichia coli by broth microdilution method; assay type: functional; conditions: Escherichia coli; for MIC: read-out: MIC; summary of the method: as §1
Escherichia coli [19] = assay: Antibacterial activity against aminoglycoside resistant Escherichia coli by broth microdilution method; assay type: functional; conditions: Escherichia coli; for MIC: read-out: MIC; summary of the method: as §1
Escherichia coli [20] = assay: Antibacterial activity against wild type Escherichia coli ATCC 25922 in presence of HSA by CLSI M100-S17 protocol based method; assay type: functional
Klebsiella pneumoniae = assay: Antibacterial activity against wild type Klebsiella pneumoniae ATCC 35657 by CLSI M100-S17 protocol based method; assay type: functional
Acinetobacter baumannii [21] = assay: Antibacterial activity against quinolone resistant Acinetobacter baumannii by broth microdilution method; assay type: functional; conditions: Acinetobacter baumannii; for MIC: read-out: MIC; summary of the method: as §1
Acinetobacter baumannii [22] = assay: Antibacterial activity against aminoglycoside resistant Acinetobacter baumannii by broth microdilution method; assay type: functional; conditions: Acinetobacter baumannii; for MIC: read-out: MIC; summary of the method: as §1
Escherichia coli [23] = assay: Antibacterial activity against wild type Escherichia coli by broth microdilution method; assay type: functional; summary of the method: as §1
[24] = Inhibition of Escherichia coli DNA topoisomerase 4 assessed as reduction in decatenation activity using kinetoplast concatenated DNA as substrate after 30 mins by picogreen dye based fluorescence assay
DNA gyrase subunit A = DNA gyrase subunit A (Escherichia coli K-12, UniProt P0AES4); assay: Inhibition of His tagged Escherichia coli ATCC 25922 DNA gyrase A SD-LY mutant expressed in Escherichia coli BL21 (DE3) pLysS cells assessed as reduction in enzyme-mediated supercoiling of relaxed plasmid DNA pNO1 after 30 mins in presence of biotinylated TFO1 by fluorescence assay
DNA gyrase subunit A, sequence (P0AES4 2-875 limits assumed): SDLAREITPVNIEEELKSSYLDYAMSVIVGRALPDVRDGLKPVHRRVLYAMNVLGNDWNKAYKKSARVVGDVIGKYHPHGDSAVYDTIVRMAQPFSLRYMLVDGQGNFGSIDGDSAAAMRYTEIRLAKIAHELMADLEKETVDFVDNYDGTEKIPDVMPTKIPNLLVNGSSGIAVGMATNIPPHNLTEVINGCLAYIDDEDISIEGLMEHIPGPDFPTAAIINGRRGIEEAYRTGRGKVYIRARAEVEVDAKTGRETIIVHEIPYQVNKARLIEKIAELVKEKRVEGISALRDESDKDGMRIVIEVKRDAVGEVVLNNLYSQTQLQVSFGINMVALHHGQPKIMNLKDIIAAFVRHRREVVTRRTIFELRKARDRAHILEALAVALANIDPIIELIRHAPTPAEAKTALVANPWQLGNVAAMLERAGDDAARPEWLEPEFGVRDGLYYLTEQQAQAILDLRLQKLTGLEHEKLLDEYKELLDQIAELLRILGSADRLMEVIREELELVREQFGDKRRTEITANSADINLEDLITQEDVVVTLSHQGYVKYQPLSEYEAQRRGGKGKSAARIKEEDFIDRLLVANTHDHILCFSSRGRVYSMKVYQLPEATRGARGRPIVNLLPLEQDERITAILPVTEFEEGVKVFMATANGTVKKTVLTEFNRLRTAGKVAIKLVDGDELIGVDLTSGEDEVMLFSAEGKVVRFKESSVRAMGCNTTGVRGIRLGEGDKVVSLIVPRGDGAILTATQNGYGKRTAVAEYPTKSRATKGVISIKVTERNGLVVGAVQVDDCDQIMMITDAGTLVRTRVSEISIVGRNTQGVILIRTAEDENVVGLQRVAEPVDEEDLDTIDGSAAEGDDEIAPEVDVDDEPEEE

Escherichia coli [25] = assay: Antibacterial activity against Escherichia coli SKM11 by CLSI M100-S17 protocol based method; assay type: functional
Escherichia coli [26] = assay: Antibacterial activity against Escherichia coli infected in cyclophosphamide treated neutropenic CD1 mouse septicemia model assessed as mouse survival at 20 mg/kg, iv dosed at 1 hr post infection followed by redosing at 5 hrs post infection measured at 96 hrs post infection relative to control; assay type: functional
Summary of the method: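 Female CD-1 mice were made neutropenic with cyclophosphamide ip, 150 mg/kg on day −4 and 100 mg/kg on day −1. […] Compound was given iv in 3% DMSO/saline at 1 and 5 h postinfection, n = 6 per group. Percent survival was scored at 96 h postinfection.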

[27] = Inhibition of His tagged Escherichia coli ATCC 25922 DNA gyrase A expressed in Escherichia coli BL21 (DE3) pLysS cells assessed as reduction in enzyme-mediated supercoiling of relaxed plasmid DNA pNO1 after 30 mins in presence of biotinylated TFO1 by fluorescence assay
Escherichia coli [28] = assay: Antibacterial activity against wild type Escherichia coli 1609 by CLSI M100-S17 protocol based method; assay type: functional

With `CN(C)Cc1cc2cc3c(cc2n1C)CCCc1c-3[nH]c(=O)c(C(=O)O)c1O` the “beta t1/2” value (Mus musculus [1]) was 2.9 h, the Vdss (Mus musculus [2]) was 11 L/kg and the MIC50 (Acinetobacter baumannii [3]) was 2 µg/mL (≈ 5.24 µM). For the same molecule, the MIC (Acinetobacter baumannii [3]) was 0.12 to 16 µg/mL (≈ 0.315 to 41.9 µM), the Fu [4] was 0.1 and the AUC (Mus musculus [5]) was 3520 ng·h/mL. It also gave an MIC (Escherichia coli [6]) of 1.6 µg/mL (≈ 4.19 µM), an MIC (Escherichia coli [7]) of 0.78 µg/mL (≈ 2.04 µM) and an MIC (Acinetobacter baumannii [8]) of 1.6 µg/mL (≈ 4.19 µM). The MIC50 (Acinetobacter baumannii [9]) was 2 µg/mL (≈ 5.24 µM), the MIC (Acinetobacter baumannii [9]) was 0.12 to 16 µg/mL (≈ 0.315 to 41.9 µM) and the MIC (Escherichia coli [10]) was 0.78 µg/mL (≈ 2.04 µM). It also gave an MIC (Acinetobacter baumannii [11]) of 1.6 µg/mL (≈ 4.19 µM), an MIC50 (Acinetobacter baumannii [12]) of 2 µg/mL (≈ 5.24 µM) and an MIC (Acinetobacter baumannii [12]) of 0.12 to 16 µg/mL (≈ 0.315 to 41.9 µM). The MIC50 (Acinetobacter baumannii [13]) was 2 µg/mL (≈ 5.24 µM), the MIC90 (Acinetobacter baumannii [13]) was > 16 µg/mL and the MIC50 (Escherichia coli [14]) was 0.5 µg/mL (≈ 1.31 µM). The MIC90 (Escherichia coli [14]) was 1 µg/mL (≈ 2.62 µM), the MIC (Escherichia coli [14]) was 0.25 to 2 µg/mL (≈ 0.655 to 5.24 µM) and the Ratio (Escherichia coli [15]) was 4 - 16. It also gave an MIC50 (Escherichia coli [16]) of 0.5 µg/mL (≈ 1.31 µM), an MIC90 (Escherichia coli [16]) of 1 µg/mL (≈ 2.62 µM) and an MIC (Escherichia coli [16]) of 0.25 to 2 µg/mL (≈ 0.655 to 5.24 µM). For the same molecule, the bioavailability [17] was 42%, the MIC50 (Escherichia coli [18]) was 0.5 µg/mL (≈ 1.31 µM) and the MIC90 (Escherichia coli [18]) was 1 µg/mL (≈ 2.62 µM). For the same molecule, the MIC (Escherichia coli [18]) was 0.25 to 2 µg/mL (≈ 0.655 to 5.24 µM), the MIC50 (Escherichia coli [19]) was 0.5 µg/mL (≈ 1.31 µM) and the MIC90 (Escherichia coli [19]) was 1 µg/mL (≈ 2.62 µM). For the same molecule, the MIC (Escherichia coli [19]) was 0.25 to 2 µg/mL (≈ 0.655 to 5.24 µM), the MIC (Escherichia coli [20]) was 12.5 µg/mL and the MIC (Klebsiella pneumoniae) was 0.78 µg/mL (≈ 2.04 µM). The MIC50 (Acinetobacter baumannii [21]) was 2 µg/mL (≈ 5.24 µM), the MIC (Acinetobacter baumannii [21]) was 0.12 to 16 µg/mL (≈ 0.315 to 41.9 µM) and the MIC50 (Acinetobacter baumannii [22]) was 2 µg/mL (≈ 5.24 µM). For the same molecule, the MIC (Acinetobacter baumannii [22]) was 0.12 to 16 µg/mL (≈ 0.315 to 41.9 µM), the MIC50 (Escherichia coli [23]) was 0.5 µg/mL (≈ 1.31 µM) and the MIC90 (Escherichia coli [23]) was 1 µg/mL (≈ 2.62 µM).

Work on `CCNCc1cc2cc3c(cc2n1C)CCCc1c-3[nH]c(=O)c(C(=O)O)c1O` yielded an MIC50 (Acinetobacter baumannii [3]) of 2 µg/mL (≈ 5.24 µM), an MIC90 (Acinetobacter baumannii [3]) of 16 µg/mL (≈ 41.9 µM) and an MIC (Acinetobacter baumannii [3]) of 0.25 to 32 µg/mL (≈ 0.655 to 83.9 µM). It also gave a Fu [4] of 0.17, an MIC (Escherichia coli [6]) of 1.6 µg/mL (≈ 4.19 µM) and an IC50 [24] of 2900 nM. The IC50 (DNA gyrase subunit A) was 760 nM, the MIC (Escherichia coli [7]) was 0.39 µg/mL (≈ 1.02 µM) and the MIC (Acinetobacter baumannii [8]) was 1.6 µg/mL (≈ 4.19 µM). It also gave an MIC50 (Acinetobacter baumannii [9]) of 2 µg/mL (≈ 5.24 µM), an MIC90 (Acinetobacter baumannii [9]) of 16 µg/mL (≈ 41.9 µM) and an MIC (Acinetobacter baumannii [9]) of 0.25 to 32 µg/mL (≈ 0.655 to 83.9 µM). It also gave an MIC (Escherichia coli [10]) of 0.39 µg/mL (≈ 1.02 µM), an MIC (Acinetobacter baumannii [11]) of 0.78 µg/mL (≈ 2.04 µM) and an MIC (Escherichia coli [25]) of 1.6 µg/mL (≈ 4.19 µM). The MIC50 (Acinetobacter baumannii [12]) was 2 µg/mL (≈ 5.24 µM), the MIC90 (Acinetobacter baumannii [12]) was 16 µg/mL (≈ 41.9 µM) and the MIC (Acinetobacter baumannii [12]) was 0.25 to 32 µg/mL (≈ 0.655 to 83.9 µM). It also gave an MIC50 (Acinetobacter baumannii [13]) of 2 µg/mL (≈ 5.24 µM), an MIC90 (Acinetobacter baumannii [13]) of 16 µg/mL (≈ 41.9 µM) and a survival at 20 mg/kg (Escherichia coli [26]) of 83%. The MIC50 (Escherichia coli [14]) was 1 µg/mL (≈ 2.62 µM), the MIC90 (Escherichia coli [14]) was 1 µg/mL (≈ 2.62 µM) and the MIC (Escherichia coli [14]) was 0.25 to 1 µg/mL (≈ 0.655 to 2.62 µM). It also gave an MIC50 (Escherichia coli [16]) of 1 µg/mL (≈ 2.62 µM), an MIC90 (Escherichia coli [16]) of 1 µg/mL (≈ 2.62 µM) and an MIC (Escherichia coli [16]) of 0.25 to 1 µg/mL (≈ 0.655 to 2.62 µM). It also gave an IC50 [27] of 56 to 100 nM, an MIC50 (Escherichia coli [18]) of 1 µg/mL (≈ 2.62 µM) and an MIC90 (Escherichia coli [18]) of 1 µg/mL (≈ 2.62 µM). For the same molecule, the MIC (Escherichia coli [18]) was 0.25 to 1 µg/mL (≈ 0.655 to 2.62 µM), the MIC50 (Escherichia coli [19]) was 1 µg/mL (≈ 2.62 µM) and the MIC90 (Escherichia coli [19]) was 1 µg/mL (≈ 2.62 µM). It also gave an MIC (Escherichia coli [19]) of 0.25 to 1 µg/mL (≈ 0.655 to 2.62 µM), an MIC (Escherichia coli [20]) of 6.3 µg/mL and an MIC (Klebsiella pneumoniae) of 0.78 µg/mL (≈ 2.04 µM). It also gave an MIC50 (Acinetobacter baumannii [21]) of 2 µg/mL (≈ 5.24 µM), an MIC90 (Acinetobacter baumannii [21]) of 16 µg/mL (≈ 41.9 µM) and an MIC (Acinetobacter baumannii [21]) of 0.25 to 32 µg/mL (≈ 0.655 to 83.9 µM). It also gave an MIC50 (Acinetobacter baumannii [22]) of 2 µg/mL (≈ 5.24 µM), an MIC90 (Acinetobacter baumannii [22]) of 16 µg/mL (≈ 41.9 µM) and an MIC (Acinetobacter baumannii [22]) of 0.25 to 32 µg/mL (≈ 0.655 to 83.9 µM). For the same molecule, the MIC (Escherichia coli [28]) was 1.6 µg/mL (≈ 4.19 µM), the MIC50 (Escherichia coli [23]) was 1 µg/mL (≈ 2.62 µM) and the MIC90 (Escherichia coli [23]) was 1 µg/mL (≈ 2.62 µM).
